Measurements from different studies.
Cell line: MV4-11
Read-out: cell growth or viability

SMILES | technique | time | endpoint | result
Cc1n[nH]c2ccc3nc(-c4ccc(C(=O)N(C)CCN(C)C)cc4)c4c(c3c12)CCC(C)(C)C4 | resazurin | 72 h | GI50 | 258 nM
Nc1ccccc1NC(=O)c1ccc(Cn2cnc3c(Nc4ccc(Br)cc4F)ncnc32)cc1 | MTT | 72 h | IC50 | 280 nM
COc1cc(-c2cc(C(C)=O)n3ccccc23)c(OC)cc1Cn1ccnc1 | ATP luminescence | – | IC50 | 70 nM
O=C(NCCN1CCCC1)c1ccc(-c2nc3ccc4[nH]ncc4c3c3c2CCCC3)c(F)c1 | resazurin | 72 h | GI50 | 208 nM
Fc1ccc(Oc2ccc(Nc3ccc4ncc(OCC5CCNCC5)nc4c3)cc2)cc1 | XTT | 7 days | EC50 | 960 nM
O=C(NO)c1ccc(Cn2cnc3c(Nc4ccc(Br)cc4F)ncnc32)cc1 | MTT | 72 h | IC50 | 770 nM
Cc1sc2c(c1C)C(c1ccc(Cl)cc1)=N[C@@H](CC(=O)NCCCCNC(=O)COc1cccc3c1C(=O)N(C1CCC(=O)NC1=O)C3=O)c1nnc(C)n1-2 (stereo partly shown) | CCK-8 | 72 h | IC50 | 520 nM
NCCNC(=O)c1ccc(-c2nc3ccc4[nH]ncc4c3c3c2CCCC3)cc1 | resazurin | 72 h | GI50 | 480 nM
O=C(NO)c1ccc(Cn2cnc3c(Nc4ccc(F)c(Cl)c4)ncnc32)cc1 | MTT | 72 h | IC50 | 1140 nM
c1cc(N2CCCCC2)ccc1Nc1cc2ncc(OCC3CCNCC3)nc2cc1-c1ccc(N2CCCCC2)cc1 | XTT | 7 days | EC50 | 3000 nM
COc1ccc(Nc2ncnc3c2ncn3Cc2ccc(C(=O)Nc3ccccc3N)cc2)cc1 | MTT | 72 h | IC50 | 720 nM
CC(C)Cc1ccc([C@H](C)C(=O)O)cc1 | MTT | 72 h | IC50 | 277000 nM
c1cc(-c2cc3ncc(OCC4CCNCC4)nc3cc2-c2cccc(N3CCCCC3)c2)cc(N2CCCCC2)c1 | XTT | 7 days | EC50 | 1400 nM
Cc1n[nH]c2ccc3nc(-c4ccc(C(=O)NCCN(C)C)cn4)c4c(c3c12)CCCCC4 | resazurin | 72 h | GI50 | 132 nM
Nc1cccc(-c2ccc3ncc(OCC4CCNCC4)nc3c2)c1 | XTT | 7 days | EC50 | ≥ 28000 nM
CONC(=O)c1cccc2c1cc(C)n2-c1nc2c(c(NCc3ccccc3)n1)CCCN2 | – | 72 h | IC50 | 400 nM
